The text below walks through data of PMC10073337 (Biochemistry, 2023).

Marks after values point to notes of the source that are not given here.

One data set addresses T1, HsIYD containing FMNox (Homo sapiens, UniProt Q6PHW0).
T1 sequence (Q6PHW0 with tags, fused parts or gaps): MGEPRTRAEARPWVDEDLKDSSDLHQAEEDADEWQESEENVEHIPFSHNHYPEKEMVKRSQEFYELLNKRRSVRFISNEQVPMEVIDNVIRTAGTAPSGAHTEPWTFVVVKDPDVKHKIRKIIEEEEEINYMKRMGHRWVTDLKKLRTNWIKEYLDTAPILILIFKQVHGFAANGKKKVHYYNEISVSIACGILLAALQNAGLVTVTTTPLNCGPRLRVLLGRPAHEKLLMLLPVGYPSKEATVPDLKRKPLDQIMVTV
Put plainly: Binding affinity to HsIYD containing oxidized FMN. In a few lines:
(§1)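 HsIYD (residues 2–31 removed) was expressed as a SUMO fusion and purified by Ni2+ affinity and size exclusion. HhIYD carried a C-terminal His6 tag and was purified by Ni2+ affinity. Ligand was titrated into 3 μM enzyme in 110 mM potassium phosphate pH 7.4, stirred, at 25 °C. Flavin fluorescence (ex 450, em 516 nm) was read 2 min after each addition. Kd was fitted from fractional remaining fluorescence versus total enzyme and ligand.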

In a further data set the target is T2, HhIYD containing FMNox (Haliscomenobacter hydrossis, UniProt F4KU78).
T2 sequence (F4KU78 1-222): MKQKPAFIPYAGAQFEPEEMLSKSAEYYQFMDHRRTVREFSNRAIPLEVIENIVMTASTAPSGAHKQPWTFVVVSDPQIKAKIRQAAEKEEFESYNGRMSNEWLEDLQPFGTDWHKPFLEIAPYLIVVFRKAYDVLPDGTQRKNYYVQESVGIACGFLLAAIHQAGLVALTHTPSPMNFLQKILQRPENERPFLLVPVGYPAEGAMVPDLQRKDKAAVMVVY
Description: Binding affinity to HhIYD containing oxidized FMN. In a few lines: as §1

For data set [1] the following is noted: free in neutral aqueous solution at 25 °C; cited from earlier work.
Data set [2] concerns the target T3, HsIYD reconstituted with FMN analogues (Homo sapiens, UniProt Q6PHW0).
T3 sequence (Q6PHW0 with tags, fused parts or gaps): T1 sequence (Q6PHW0 with tags, fused parts or gaps)
Format: biochemical. To be noted: I-Tyr as substrate, HsIYD reconstituted with the cofactor, pH 7.4. The method, boiled down: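 FMN was stripped from column-bound SUMO–HsIYD with 0.6 to 1.5 M guanidinium HCl, then the gradient was reversed. The protein was loaded with 200 μM flavin analogue for 4 h at 4 °C and washed. It was eluted with 250 mM imidazole, the tag was cleaved, and size exclusion followed. Turnover used 70–80 nM enzyme, 100 mM potassium phosphate pH 7.4, 0.5% dithionite and 25 °C, with HPLC product detection.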

The next data set deals with T4, HhIYD (Haliscomenobacter hydrossis, UniProt F4KU78).
T4 sequence (F4KU78 1-222): T2 sequence (F4KU78 1-222)
Description: Competitive inhibition of I-Tyr dehalogenation by HhIYD. The class given is biochemical. The method, boiled down: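 His6-tagged HhIYD (70–80 nM final) was incubated with I-Tyr in 111 mM potassium phosphate pH 7.4 at 25 °C. Dithionite (5% in 5% sodium bicarbonate) was added at one-tenth volume as reductant. Deiodinated product was quantified by reverse-phase C18 HPLC. The test compound was included as a competitive inhibitor, giving Ki against the reduced enzyme.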

Data set [3] can be described thus: Estimated phenol pKa and phenolate fraction of substrates. The class given is physicochemical. To be noted: assay conditions of pH 7.4, based on estimated pKa.
Data set [4] addresses T5, IYD from Haliscomenobacter hydrossis (HhIYD) (Haliscomenobacter hydrossis, UniProt F4KU78).
T5 sequence (F4KU78 1-222): T2 sequence (F4KU78 1-222)
Put plainly: Catalytic deiodination. Format: biochemical. Conditions: I-Tyr turnover, pL 7.4, 100 mM potassium phosphate.

The target in data set [5] is T6, Iodotyrosine deiodinase (Human, HsIYD) (Homo sapiens, UniProt Q6PHW0).
T6 sequence (Q6PHW0 with tags, fused parts or gaps): T1 sequence (Q6PHW0 with tags, fused parts or gaps)
Description: Catalytic deiodination. The class given is biochemical. To be noted: 100 mM potassium phosphate pH 7.4, 0.5% sodium dithionite.

The conditions of data set [6]: cited from earlier work.

Consider `N[C@@H](Cc1cc(F)c(O)c(I)c1)C(=O)O` [I-F-Tyr, 3-fluoro-5-iodotyrosine], for which the Kd (usually the free concentration of one partner at which half of the binding sites on the other are occupied at equilibrium, for simple one-to-one binding) amounted to 0.9 ± 0.1 µM at HsIYD containing FMNox and 6.9 ± 0.3 µM on HhIYD containing FMNox.
Turning to `Cc1cc2nc3c(=O)[nH]c(=O)nc-3n(C[C@H](O)[C@H](O)[C@H](O)COP(=O)(O)O)c2cc1C` [FMN, Flavin Mononucleotide], in data set [1], the redox potential was −205^d mV. Further, in data set [2], the kcat is on record as 5.2 ± 0.2 s^−1 × 10^−2.
With `COc1cc(C[C@H](N)C(=O)O)cc(I)c1O` [I-MeO-Tyr, 3-iodo-5-methoxytyrosine], the dissociation constant (Kd) at HsIYD containing FMNox stood at 6.3 ± 0.3 µM; at HhIYD containing FMNox, 4.3 ± 0.4 µM.
As to `COc1cc2c(cc1C)nc1c(=O)[nH]c(=O)nc-1n2C[C@H](O)[C@H](O)[C@H](O)COP(=O)(O)O` [8-MeO-FMN, 8-methoxy-desmethylFMN], the redox potential in data set [1] is −260^c mV. In addition, in data set [2], the kcat stood at 9.0 ± 0.3 s^−1 × 10^−2.
In the case of `Cc1cc2c(cc1Cl)nc1c(=O)[nH]c(=O)nc-1n2C[C@H](O)[C@H](O)[C@H](O)COP(=O)(O)O` [7-Cl-FMN], the redox potential in data set [1] is −128^d mV. Besides, the kcat in data set [2] is on record as 3.3 ± 0.2 s^−1 × 10^−2.
Take `N[C@@H](Cc1ccc(O)c(F)c1)C(=O)O` [fluorotyrosine, 3-fluorotyrosine]: at HhIYD, the Ki (as a rule, the dissociation constant of the complex between target and ligand, obtained from inhibition or displacement) was found to be 10.7 ± 0.1 µM.
`N#Cc1cc(C[C@H](N)C(=O)O)cc(I)c1O` [I-CN-Tyr, 3-cyano-5-iodotyrosine]: the “fraction existing in phenolate form” value in data set [3] is on record as 98%. For the same compound, the results for the Kd on HsIYD containing FMNox and at HhIYD containing FMNox were 7 ± 0.03 µM and 7.3 ± 0.4 µM, respectively.
Turning to `Cc1cc(C[C@H](N)C(=O)O)cc(I)c1O` [I-Me-Tyr, 3-Iodo-5-methyltyrosine], the “fraction existing in phenolate form” value in data set [3] is 3.4%. Besides, the equilibrium dissociation constant (Kd) came to 2.6 ± 0.03 µM on HsIYD containing FMNox and 1.7 ± 0.1 µM on HhIYD containing FMNox.
Regarding `N[C@@H](Cc1ccc(O)c(I)c1)C(=O)O` [I-Tyr, iodotyrosine], the Km (usually the substrate concentration at which the rate is half of its maximum) in data set [4] (D2O) was 12 ± 4 µM; in [4] (H2O, 9% glycerol), 13 ± 4 µM; in [4] (H2O), 23 ± 4 µM; in [5] it was 19 ± 3 µM. In addition, the kcat in data set [4] (D2O) was 0.41 ± 0.05 s⁻¹; in [4] (H2O, 9% glycerol), 0.39 ± 0.05 s⁻¹; in data set [4] (H2O), 0.64 ± 0.08 s⁻¹; in [5], 0.12 ± 0.008 s⁻¹.
Regarding `N[C@@H](Cc1cc(I)c(O)c(I)c1)C(=O)O` [I2-Tyr, diiodotyrosine], the “pKa of the α-ammonium group” value in data set [6] is recorded as 7.8.
